Source: ChEMBL document CHEMBL1137710, “Synthesis and in vitro antitumor activity of new quinoxaline derivatives” (2009)

Experiments:
Type in all cases: functional
NCI-H460 = test: Anticancer activity against human NCI-H460 cells assessed as cell growth at 100 uM after 48 hrs by sulforhodamine B assay; conditions: NCI-H460, 48 h, read-out: Activity
MCF7 [1] = test: Anticancer activity against human MCF7 cells assessed as cell growth at 100 uM after 48 hrs by sulforhodamine B assay; conditions: MCF7, 48 h, read-out: Activity
SF-268 [2] = test: Anticancer activity against human SF268 cells assessed as cell growth at 100 uM after 48 hrs by sulforhodamine B assay; conditions: SF-268, 48 h, read-out: Activity
HL-60(TB) = test: Growth inhibition of human HL-60(TB) cells after 48 hrs by sulforhodamine B assay; conditions: HL-60, 48 h
Procedure, shortened: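 Tested only on compounds active in a three-line prescreen, in the NCI 60-human-tumour-cell-line panel over a 5-log dose range. Values come from dose–response curves as log10 molar GI50, the concentration inhibiting 50% net cell growth. Log10 TGI (total growth inhibition) and log10 LC50 (50% net cell death) were derived too. Mean graph midpoints include insensitive lines at the highest concentration tested.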

K562 = test: Growth inhibition of human K562 cells after 48 hrs by sulforhodamine B assay; conditions: K562, 48 h
Procedure, shortened: (§1)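 NCI 60-human-tumor-cell-line panel, with compounds tested over a 5-log dose range. Values are taken from dose-response curves as log10 molar concentrations: GI50 is 50% net growth inhibition, TGI is total growth inhibition, and LC50 is 50% net cell death.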

[3] = Growth inhibition of human […] cells after 48 hrs by sulforhodamine B assay; procedure, shortened: as §1
HOP-62 = test: Growth inhibition of human HOP62 cells after 48 hrs by sulforhodamine B assay; conditions: HOP-62, 48 h; procedure, shortened: as §1
NCI-H322M = test: Growth inhibition of human NCI-H322M cells after 48 hrs by sulforhodamine B assay; procedure, shortened: as §1
NCI-H522 = test: Growth inhibition of human NCI-H522 cells after 48 hrs by sulforhodamine B assay; conditions: NCI-H522, 48 h; procedure, shortened: as §1
SW-620 = test: Growth inhibition of human SW620 cells after 48 hrs by sulforhodamine B assay; conditions: SW-620, 48 h
Procedure, shortened: (§2)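 Run in the NCI 60-human-tumour-cell-line panel, tested over a 5-log dose range. Dose–response curves gave three values per cell line, each as a log10 molar concentration: GI50 (50% inhibition of net cell growth), TGI (total inhibition of net growth) and LC50 (50% net cell death). The mean graph midpoint is the arithmetic mean over all lines, with insensitive lines entered at the highest concentration tested.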

SF-268 [4] = test: Growth inhibition of human SF268 cells after 48 hrs by sulforhodamine B assay; conditions: SF-268, 48 h; procedure, shortened: as §1
SNB-19 = test: Growth inhibition of human SNB19 cells after 48 hrs by sulforhodamine B assay; conditions: SNB-19, 48 h; procedure, shortened: as §2
U-251 = test: Growth inhibition of human U251 cells after 48 hrs by sulforhodamine B assay; conditions: U-251, 48 h; procedure, shortened: as §2
LOX IMVI = test: Growth inhibition of human LOXIMVI cells after 48 hrs by sulforhodamine B assay; procedure, shortened: as §1
M14 = test: Growth inhibition of human M14 cells after 48 hrs by sulforhodamine B assay; conditions: M14, 48 h; procedure, shortened: as §1
SK-MEL-28 = test: Growth inhibition of human SK-MEL-28 cells after 48 hrs by sulforhodamine B assay; conditions: SK-MEL-28, 48 h; procedure, shortened: as §1
UACC-62 = test: Growth inhibition of human UACC62 cells after 48 hrs by sulforhodamine B assay; conditions: UACC-62, 48 h; procedure, shortened: as §2
IGROV-1 = test: Growth inhibition of human IGROV1 cells after 48 hrs by sulforhodamine B assay; conditions: IGROV-1, 48 h; procedure, shortened: as §1
OVCAR-3 = test: Growth inhibition of human OVCAR-3 cells after 48 hrs by sulforhodamine B assay; conditions: OVCAR-3, 48 h; procedure, shortened: as §1
OVCAR-4 = test: Growth inhibition of human OVCAR4 cells after 48 hrs by sulforhodamine B assay; conditions: OVCAR-4, 48 h; procedure, shortened: as §1
OVCAR-8 = test: Growth inhibition of human OVCAR8 cells after 48 hrs by sulforhodamine B assay; conditions: OVCAR-8, 48 h; procedure, shortened: as §1
786-0 = test: Growth inhibition of human 786-0 cells after 48 hrs by sulforhodamine B assay; conditions: 786-0, 48 h; procedure, shortened: as §1
CAKI-1 = test: Growth inhibition of human Caki1 cells after 48 hrs by sulforhodamine B assay; conditions: CAKI-1, 48 h; procedure, shortened: as §1
UO-31 = test: Growth inhibition of human UO31 cells after 48 hrs by sulforhodamine B assay; conditions: UO-31, 48 h; procedure, shortened: as §2
PC-3 = test: Growth inhibition of human PC3 cells after 48 hrs by sulforhodamine B assay; conditions: PC-3, 48 h; procedure, shortened: as §1
NCI/ADR-RES = test: Growth inhibition of human NCI/ADR-RES cells after 48 hrs by sulforhodamine B assay; procedure, shortened: as §1
[5] = Growth inhibition of human Hs 578T cells after 48 hrs by sulforhodamine B assay; procedure, shortened: as §1
MDA-MB-435 = test: Growth inhibition of human MDA-MB-435 cells after 48 hrs by sulforhodamine B assay; conditions: MDA-MB-435, 48 h; procedure, shortened: as §1
MCF7 [6] = test: Growth inhibition of human MCF7 cells after 48 hrs by sulforhodamine B assay; conditions: MCF7, 48 h; procedure, shortened: as §1
[7] = read-out: pLC50 (the source's name) (converted)

## COc1ccc(Sc2nc3cc(N)cc(N)c3nc2-c2ccccc2)cc1
NCI-H460
  growth at 100 µM: 0%
MCF7 [1]
  growth at 100 µM: 8%
SF-268 [2]
  growth at 100 µM: 7%
HL-60(TB)
  GI50: 4.27 µM
  LC50: > 100 µM
HL-60(TB); read-out: pTGI (converted)
  TGI: > 100 µM
K562
  GI50: 9.77 µM
  LC50: > 100 µM
K562; read-out: pTGI (converted)
  TGI: > 100 µM
[3]
  GI50: 3.98 µM
  LC50: > 100 µM
[3]; read-out: pTGI (converted)
  TGI: 85.1 µM
HOP-62
  GI50: > 100 µM
  LC50: > 100 µM
HOP-62; read-out: pTGI (converted)
  TGI: > 100 µM
NCI-H322M
  GI50: 35.5 µM
  LC50: > 100 µM
NCI-H322M; read-out: pTGI (converted)
  TGI: > 100 µM
NCI-H522
  GI50: 3.24 µM
  LC50: > 100 µM
NCI-H522; read-out: pTGI (converted)
  TGI: > 100 µM
SW-620
  GI50: 26.3 µM
SW-620; [7]
  CC50: > 100 µM
SW-620; read-out: pTGI (converted)
  TGI: > 100 µM
SF-268 [4]
  GI50: > 100 µM
  LC50: > 100 µM
SF-268 [4]; read-out: pTGI (converted)
  TGI: > 100 µM
SNB-19
  GI50: > 100 µM
  LC50: > 100 µM
SNB-19; read-out: pTGI (converted)
  TGI: > 100 µM
U-251
  GI50: > 100 µM
  LC50 (50% net cell kill): > 100 µM
U-251; read-out: pTGI (converted)
  TGI: > 100 µM
LOX IMVI
  GI50: 51.3 µM
  LC50: > 100 µM
LOX IMVI; read-out: pTGI (converted)
  TGI: > 100 µM
M14
  GI50: > 100 µM
M14; [7]
  CC50: > 100 µM
M14; read-out: pTGI (converted)
  TGI: > 100 µM
SK-MEL-28
  GI50: 24.5 µM
SK-MEL-28; [7]
  CC50: > 100 µM
SK-MEL-28; read-out: pTGI (converted)
  TGI: > 100 µM
UACC-62
  GI50: 38 µM
UACC-62; [7]
  CC50: > 100 µM
UACC-62; read-out: pTGI (converted)
  TGI: > 100 µM
IGROV-1; [7]
  CC50: > 100 µM
IGROV-1; read-out: pTGI (converted)
  TGI: > 100 µM
OVCAR-3; [7]
  CC50: > 100 µM
OVCAR-3; read-out: pTGI (converted)
  TGI: > 100 µM
OVCAR-4; [7]
  CC50: > 100 µM
OVCAR-4; read-out: pTGI (converted)
  TGI: > 100 µM
OVCAR-8
  GI50: > 100 µM
OVCAR-8; [7]
  CC50: > 100 µM
OVCAR-8; read-out: pTGI (converted)
  TGI: > 100 µM
786-0
  GI50: 13.2 µM
786-0; [7]
  CC50: 70.8 µM
786-0; read-out: pTGI (converted)
  TGI: 30.2 µM
CAKI-1
  GI50: 13.2 µM
CAKI-1; [7]
  CC50: > 100 µM
CAKI-1; read-out: pTGI (converted)
  TGI: 52.5 µM
UO-31
  GI50: 4.17 µM
UO-31; [7]
  CC50: > 100 µM
UO-31; read-out: pTGI (converted)
  TGI: > 100 µM
PC-3
  GI50: 1.74 µM
PC-3; [7]
  CC50: 19.1 µM
PC-3; read-out: pTGI (converted)
  TGI: 5.13 µM
NCI/ADR-RES
  GI50: > 100 µM
NCI/ADR-RES; [7]
  CC50: > 100 µM
NCI/ADR-RES; read-out: pTGI (converted)
  TGI: > 100 µM
[5]
  GI50: > 100 µM
[5]; [7]
  CC50: > 100 µM
[5]; read-out: pTGI (converted)
  TGI: > 100 µM
MDA-MB-435
  GI50: > 100 µM
MDA-MB-435; [7]
  CC50: > 100 µM
MDA-MB-435; read-out: pTGI (converted)
  TGI: > 100 µM
MCF7 [6]
  GI50: 16.6 µM
MCF7 [6]; [7]
  CC50: > 100 µM
MCF7 [6]; read-out: pTGI (converted)
  TGI: > 100 µM
